Data taken from ChEMBL document CHEMBL2169817, “Development of novel bisphosphonate prodrugs of doxorubicin for targeting bone metastases that are cleaved pH dependently or by cathepsin B: synthesis, cleavage properties, and binding properties to hydroxyapatite as well as bone matrix” (J Med Chem, 2012).
Activity calls are given as the source filed them. The calls are words filed in the database; no cut-off is given here.

Legend:
[1] = Prodrug conversion assessed as doxorubicin formation by HPLC analysis at pH 5 in presence of cathepsin B; type: physicochemical
Outline: (§1)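 Prodrug stock (1.5 mM) mixed with human liver cathepsin B (0.4 mg/mL, 23.8 U/mg) in 50 mM sodium acetate, 100 mM NaCl, 4 mM EDTA, 8 mM L-cysteine at pH 5.0 or 6.0. Incubated at 37 °C. Aliquots taken at 5–120 min and analysed by gradient C18 RP-HPLC. Control at pH 5.0 omitted the enzyme.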

Hydroxyapatite [2] = assay: Binding affinity to bone mineral hydroxyapatite at pH 7.4 at 300 uM after 1 hr by photometric analysis
Outline: (§2)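 Compound diluted to 300 μM (checked by absorbance at 495 nm, ε 10650 M⁻¹ cm⁻¹) in 4 mM sodium phosphate, 150 mM NaCl at pH 6.0 or 7.4. Hydroxyapatite (30 equiv) added, stirred at 37 °C. Parallel solution without HA as control. Centrifuged at 0–6 h and 20 h; supernatant A495 read. Mean of three measurements. % bound = (conc without HA − conc with HA)/conc without HA × 100.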

Mus musculus [3] = assay: Toxicity in Balb/c nude mouse assessed as mortality at 16 mg/kg, iv of doxorubicin equivalents measured on day 7; type: organism-based; set-up: dose 16 mg/kg, route intravenous; details: in vivo
Outline: (§3)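 Female Balb/C nude mice, five weeks old, about 20 g, three per group. Prodrug dissolved at 3.4 mM in sterile 10 mM sodium phosphate/sodium chloride buffer, pH 7.4. Given i.v. once weekly for three weeks at 8, 16 or 24 mg/kg doxorubicin equivalents. Behaviour and welfare checked daily, body weight every two days, observation over four weeks.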

[4] = Toxicity in iv dosed Balb/c nude mouse administered as doxorubicin equivalents once a week for 3 weeks; type: organism-based; details: in vivo; outline: as §3
Plasma [5] = assay: Stability in human plasma assessed as anthracycline derivative formation over 6 hrs by HPLC analysis; type: ADME, cell-free
Outline: (§4)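 Prodrug stock (3 mM in 10 mM sodium phosphate, 0.15 M NaCl, pH 7.4) added to EDTA-anticoagulated plasma from healthy volunteers, final 600 μM. Incubated at 37 °C for 0, 0.5, 1, 3 and 6 h. Samples centrifuged; supernatant analysed by C18 RP-HPLC with detection at 495 nm.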

[6] = Prodrug conversion assessed as doxorubicin formation after 120 mins by HPLC analysis at pH 5 in presence of cathepsin B; type: physicochemical; details: pH 5, 2 h; outline: as §1
[7] = Half life of the compound by HPLC analysis at pH 5 in presence of cathepsin B; type: physicochemical; outline: as §1
Plasma [8] = assay: Stability in human plasma assessed as doxorubicin formation over 6 hrs by HPLC analysis; type: ADME, cell-free; outline: as §4
Mus musculus [9] = assay: Toxicity in Balb/c nude mouse assessed as weight loss at 8 mg/kg, iv of doxorubicin equivalents administered once a week on days 0, 7 and 14 measured after 1 week; type: organism-based; set-up: dose 8 mg/kg, route intravenous; details: in vivo, 168 h; outline: as §3
Hydroxyapatite [10] = assay: Binding affinity to bone mineral hydroxyapatite at pH 6 at 300 uM after 1 hr by photometric analysis; outline: as §2
Hydroxyapatite [11] = assay: Binding affinity to bone mineral hydroxyapatite at pH 6 at 300 uM up to 24 hrs by photometric analysis; outline: as §2
Hydroxyapatite [12] = assay: Binding affinity to bone mineral hydroxyapatite at pH 7.4 at 300 uM after 5 hrs by photometric analysis; outline: as §2
Mus musculus [13] = assay: Toxicity in Balb/c nude mouse assessed as adverse effects at 8 mg/kg, iv of doxorubicin equivalents administered once a week on days 0, 7 and 14 measured after 1 week; type: organism-based; set-up: dose 8 mg/kg, route intravenous; details: in vivo, 168 h; outline: as §3
[14] = Prodrug conversion assessed as doxorubicin formation after 40 mins by HPLC analysis at pH 6 in presence of cathepsin B; type: physicochemical; details: pH 6, 40 min; outline: as §1
Hydroxyapatite [15] = assay: Binding affinity to bone mineral hydroxyapatite at pH 7.4 at 300 uM after 24 hrs by photometric analysis
Bos taurus = organism: Bos taurus; assay: Binding affinity to bovine bone matrix at pH 7.4 at 300 uM after 4 hrs by spectrophotometric analysis
Outline: (§5)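 Cortical bovine backbone bone cut into 6×4×1 mm pieces, washed with water and absolute ethanol, dried. About 50 mg bone stirred at 37 °C with 300 μM prodrug in 4 mM Na₂HPO₄, 150 mM NaCl, pH 6.0 or 7.4. Control without bone. Centrifuged, supernatant A495 read. % bound = (conc without bone − conc with bone)/conc without bone × 100.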

[16] = […] by HPLC analysis at pH 5 in absence of cathepsin B; type: physicochemical; details: buffer
[17] = Binding affinity to bovine bone matrix at pH 6 at 300 uM after 4 hrs by spectrophotometric analysis; type: ADME, Bos taurus; details: cattle, pH 6, 4 h; outline: as §5
Mus musculus [18] = assay: Toxicity in Balb/c nude mouse assessed as mortality at 24 mg/kg, iv of doxorubicin equivalents measured on day 7; type: organism-based; set-up: dose 24 mg/kg, route intravenous; details: in vivo; outline: as §3
Mus musculus [19] = assay: Toxicity in Balb/c nude mouse assessed as adverse effects at 24 mg/kg, iv of doxorubicin equivalents administered once a week on days 7, 14 and 21; type: organism-based; set-up: dose 24 mg/kg, route intravenous; details: in vivo; outline: as §3
Mus musculus [20] = assay: Toxicity in Balb/c nude mouse assessed as adverse effects at 16 mg/kg, iv of doxorubicin equivalents administered once a week on days 7, 14 and 21; type: organism-based; set-up: dose 16 mg/kg, route intravenous; details: in vivo; outline: as §3
[21] = Prodrug conversion assessed as doxorubicin formation at pH 5.5 at 600 uM by HPLC analysis; type: physicochemical; details: pH 5.5, 600 µM; TDE = time-dependent effect
Outline: (§6)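 Prodrug at a final 2.4 mM in 4 mM sodium phosphate, 150 mM NaCl (pH 7.4), brought to pH 5.5 with 50 mM sodium acetate (pH 4.5). Held at room temperature; samples diluted to 600 μM and analysed by isocratic C18 HPLC (30% CH₃CN/10 mM phosphate pH 7.8) at 5–300 min.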

Mus musculus [22] = assay: Toxicity in Balb/c nude mouse assessed as mortality at 24 mg/kg, iv of doxorubicin equivalents administered once a week on days 7, 14 and 21 measured 13 days post-last dose; type: organism-based; set-up: dose 24 mg/kg, route intravenous; details: in vivo, 312 h; outline: as §3
[23] = Half life of the compound at pH 5.5 at 600 uM by HPLC analysis; type: physicochemical; outline: as §6
Mus musculus [24] = assay: Toxicity in Balb/c nude mouse assessed as change in body weight at 24 mg/kg, iv of doxorubicin equivalents administered once a week on days 7, 14 and 21; type: organism-based; set-up: dose 24 mg/kg, route intravenous; details: in vivo; outline: as §3
Mus musculus [25] = assay: Toxicity in Balb/c nude mouse assessed as anemia at 24 mg/kg, iv of doxorubicin equivalents administered once a week on days 7, 14 and 21 measured 13 days post-last dose; type: organism-based; set-up: dose 24 mg/kg, route intravenous; details: in vivo, 312 h; outline: as §3
Hydroxyapatite [26] = assay: Binding affinity to bone mineral hydroxyapatite at pH 7.4 at 300 uM by photometric analysis
Outline: (§7)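 Test compound at 300 μM in 4 mM sodium phosphate with 150 mM NaCl, at pH 6.0 or pH 7.4, concentration checked by absorbance at 495 nm. Hydroxyapatite powder (30 equiv) added, stirred, incubated at 37 °C, with a matching sample without hydroxyapatite as control. Centrifuged at 0–6 h and 20 h. Supernatant A495 read (ε 10650 M⁻¹ cm⁻¹). % bound = (no-HA − HA conc)/no-HA conc × 100. Mean of three measurements.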

Hydroxyapatite [27] = assay: Binding affinity to bone mineral hydroxyapatite at pH 6 at 300 uM by photometric analysis; outline: as §7

SMILES	Drug metabolism [1]	Activity (Hydroxyapatite [2]) [%]	MTD at 504 h [4] [mg/kg]	Activity (Mus musculus [9])	Activity (Hydroxyapatite [10]) [%]	Activity (Hydroxyapatite [12]) [%]	Activity (Mus musculus [13])	Activity (Bos taurus)	Activity [17]	also measured
COc1cccc2c1C(=O)c1c(O)c3c(c(O)c1C2=O)C[C@@](O)(C(=O)CO)C[C@@H]3O[C@H]1C[C@H](NC(=O)OCc2ccc(NC(=O)[C@H](CCCCN)NC(=O)[C@H](Cc3ccccc3)NC(=O)CCCCCN3C(=O)CC(SCCCSCC(P(=O)([O-])[O-])P(=O)([O-])[O-])C3=O)cc2)[C@H](O)[C@H](C)O1.O=C(O)C(F)(F)F.[Na+].[Na+].[Na+].[Na+] (some centres not stated)	Active	–	–	–	–	–	–	–	–	–
COc1cccc2c1C(=O)c1c(O)c3c(c(O)c1C2=O)C[C@@](O)(C(=O)CO)C[C@@H]3O[C@H]1C[C@H](NC(=O)OCc2ccc(NC(=O)[C@H](C)NC(=O)[C@@H](NC(=O)CCCCCN3C(=O)CC(SCCCSCC(P(=O)(O)O)P(=O)(O)O)C3=O)C(C)C)cc2)[C@H](O)[C@H](C)O1.N.N.N.N (some centres not stated)	Active	50	8	Non-toxic	65	90	Non-toxic	50%	80%	Activity (Mus musculus [3]): Toxic; Stability (Plasma [5]): Stable; Drug metabolism [6]: Active; half-life [7]: 0.75 h; Stability (Plasma [8]): Stable; Activity (Hydroxyapatite [11]): 90%; Drug metabolism [14]: Active; Activity (Hydroxyapatite [15]): 100%; Stability [16]: Stable; Activity (Mus musculus [18]): Toxic
COc1cccc2c1C(=O)c1c(O)c3c(c(O)c1C2=O)C[C@@](O)(/C(CO)=N/NC(=O)CCCCCN1C(=O)CC(SCCCSCC(P(=O)(O)O)P(=O)(O)O)C1=O)C[C@@H]3O[C@H]1C[C@H](N)[C@H](O)[C@H](C)O1.Cl.N.N.N.N (some centres not stated)	–	50	24	Non-toxic	65	80	Non-toxic	50%	80%	Activity (Mus musculus [19]): Non-toxic; Drug metabolism (Plasma [5]): Active; Activity (Mus musculus [20]): Non-toxic; Drug metabolism (Plasma [8]): Active; Drug metabolism [21]: tde; Activity (Mus musculus [22]): Toxic; half-life at 600 µM [23]: 2.5 h; Activity (Mus musculus [24]): Non-toxic; Activity (Mus musculus [25]): Toxic
COc1cccc2c1C(=O)c1c(O)c3c(c(O)c1C2=O)C[C@@](O)(C(=O)CO)C[C@@H]3O[C@H]1C[C@H](N)[C@H](O)[C@H](C)O1 [DOXORUBICIN]	–	–	8	–	–	–	–	inactive	Not Active	Activity (Hydroxyapatite [26]): inactive; Activity (Hydroxyapatite [27]): inactive
